Results taken from ChEMBL document CHEMBL1154848, “Cytotoxic 3,4-seco-cycloartane triterpenes from the exudate of Gardenia tubifera” (J Nat Prod, 2010).
≈ marks a conversion by molar mass, not a printed value.

Columns and labels:
[1] = Cytotoxicity against human ChaGo cells after 3 days by MTT assay; format: functional, cell-based; settings: 72 h
In short: (§1)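 Cells grown in RPMI-1640 with 25 mM HEPES, 0.25% (w/v) sodium bicarbonate, 5% (v/v) FBS and 100 µg/mL kanamycin. Freshly trypsinized cells were seeded at 5000 per well and given compound from DMSO-diluted stock. After three days, attached cells were MTT-stained, bound dye was solubilized and absorbance read at 540 nm. IC50 = 50% growth inhibition, averaged over at least six independent determinations.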

[2] = test system: HepG2; test: Cytotoxicity against human HepG2 cells after 3 days by MTT assay; format: functional, cell-based; settings: HepG2, 72 h; in short: as §1
[3] = test system: SW-620; test: Cytotoxicity against human SW620 cells after 3 days by MTT assay; format: functional, cell-based; settings: SW-620, 72 h; in short: as §1
[4] = test system: BT-474; test: Cytotoxicity against human BT474 cells after 3 days by MTT assay; format: functional, cell-based; settings: BT-474, 72 h; in short: as §1
[5] = Cytotoxicity against human KATO III cells after 3 days by MTT assay; format: functional, cell-based, KATO III cell; settings: 72 h; in short: as §1

| SMILES | IC50 [1] [µg/mL] | IC50 [2] [µg/mL] | IC50 [3] [µg/mL] | IC50 [4] [µg/mL] | IC50 [5] [µg/mL] |
| --- | --- | --- | --- | --- | --- |
| C=C(CO)[C@@H]1CC[C@@H]2[C@]3(CC[C@]4(C)[C@@H]([C@H](C)CC=CC(C)(C)O)CC[C@@]24C)C[C@]13CCC(=O)O | > 5 | > 5 | > 5 | > 5 | > 5 |
| C=C1C(=O)O[C@@H]2C[C@@H]3[C@]4(CC[C@]5(C)[C@@H]([C@H](C)Cc6cc(C)co6)CC[C@@]35C)C[C@]4(CCC(=O)OC)[C@H]12 [GARDENOIN B] | > 5 | > 5 | > 5 | > 5 | > 5 |
| C=C1C(=O)O[C@@H]2[C@H](O)[C@@H]3[C@]4(CC[C@]5(C)[C@@H]([C@H](C)Cc6cc(C)co6)CC[C@@]35C)C[C@]4(CCC(=O)OC)[C@H]12 [GARDENOIN C] | 4.4 (≈ 8.62 µM) | 2.8 (≈ 5.48 µM) | 2.5 (≈ 4.9 µM) | > 5 | > 5 |
| C=C1C(=O)O[C@@H]2C[C@@H]3[C@]4(CC[C@]5(C)[C@@H]([C@H](C)Cc6cc(C)co6)CC[C@@]35C)C[C@]4(CCC(=O)O)[C@H]12 [GARDENOIN A] | 1.6 (≈ 3.33 µM) | 4.5 (≈ 9.36 µM) | > 5 | > 5 | > 5 |
